Experimental data: ChEMBL document CHEMBL4811308, “Design, synthesis and broad spectrum antibreast cancer activity of diarylindoles via induction of apoptosis in aggressive breast cancer cells” (Bioorg Med Chem, 2021)
Activity calls are given as the source filed them. No cut-off for these calls is given here.

How the values were obtained:
4T1 = assay: Antitumor activity against mouse 4T1 cells […] in BALB/c mouse assessed as reduction in tumor growth at 10 to 20 mg/kg, po administered for 21 days and measured on day 21 relative to control; format: functional, organism-based; conditions: dose 10-20 mg/kg, time 21.0 day
Summary of the method: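 Orthotopic syngeneic model: 4T1 cells (7 × 10^5) injected into the mammary fat pad of six-week-old female Balb/c mice; randomized once tumors were measurable (1 week). Compounds in ethanol diluted in PBS, 10 or 20 mg/kg oral gavage daily for 21 days; vehicle controls. Tumor size measured twice weekly; volume = (LW²) × 0.5.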

MDA-MB-231 [1] = assay: Induction of apoptosis in human MDA-MB-231 cells assessed as late apoptotic cells at 6 uM incubated for 24 hrs by annexin-V-FITC and PI staining based flow cytometry analysis (reference value: 0.28 to 0.84 %); format: functional
MDA-MB-231 [2] = assay: Induction of apoptosis in human MDA-MB-231 cells assessed as viable cells at 2 uM incubated for 24 hrs by annexin-V-FITC and PI staining based flow cytometry analysis (reference value: 95.27 to 97.16 %); format: functional; conditions: read-out: Activity
MDA-MB-231 [3] = assay: Induction of apoptosis in human MDA-MB-231 cells assessed as necrotic cells at 2 uM incubated for 24 hrs by annexin-V-FITC and PI staining based flow cytometry analysis (reference value: 0.01 to 0.8 %); format: functional
MDA-MB-231 [4] = assay: Induction of apoptosis in human MDA-MB-231 cells incubated for 24 hrs by annexin-V-FITC and PI staining based flow cytometry analysis; format: functional, cell-based; conditions: dose 2-6 µM
MDA-MB-231 [5] = assay: Induction of cell cycle arrest in human MDA-MB-231 cells assessed as accumulation at G0/G1 phase at 4 uM incubated for 24 hrs by PI staining based flow cytometry analysis (reference value: 23.74 to 46.27 %); format: functional
MDA-MB-231 [6] = assay: Cytotoxicity against human MDA-MB-231 cells assessed as reduction in cell viability at 2 to 6 uM incubated for 24 hrs in presence of NAC by MTT assay; format: functional, cell-based; conditions: dose 2-6 µM
Summary of the method: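 MDA-MB-231 cells pretreated 2 h with 10 mM N-acetylcysteine, then exposed to compound for 24 h. Viability by MTT (3 h), formazan in DMSO, absorbance at 540 nm. Three independent experiments, mean ± S.E.M.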

MDA-MB-231 [7] = assay: Induction in caspase-mediated apoptosis in human MDA-MB-231 cells assessed as decrease in cell viability at 2 uM incubated for 24 hrs in presence of Z-VAD-FMK by MTT assay; format: functional, cell-based
Summary of the method: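 MDA-MB-231 cells pretreated 2 h with 50 µM Z-VAD-FMK, then exposed to 2 µM compound for 24 h. Viability by MTT (3 h), formazan in DMSO, absorbance at 540 nm. Three independent experiments, mean ± S.E.M.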

MDA-MB-231 [8] = assay: Induction of mitochondrial membrane depolarization in human MDA-MB-231 cells at 2 to 6 uM incubated for 24 hrs by JC-1 staining based flow cytometry analysis; format: functional, cell-based; conditions: dose 2-6 µM
Summary of the method: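 Mitochondrial potential measured in MDA-MB-231 cells (1 × 10^6) seeded in six-well plates for 24 h and treated 24 h. Trypsinized cells PBS-washed and stained with 5 µg/ml JC-1 for 30 min in dark at room temperature. Resuspended in PBS and read by flow cytometry as red aggregate versus monomer fluorescence.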

MCF7 = assay: Cytotoxicity against human MCF7 cells assessed as reduction in cell viability incubated for 24 hrs by MTT assay; format: functional, cell-based; conditions: MCF7, 24 h
Summary of the method: (§1)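 MTT viability: cells seeded at 1 × 10^4/well, grown 24 h, then exposed to a concentration range of compound for 24 h. MTT (5 mg/mL stock) added for 3 h, formazan dissolved in DMSO, absorbance read at 540 nm.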

PC-3 = assay: Cytotoxicity against human PC-3 cells assessed as reduction in cell viability incubated for 24 hrs by MTT assay; format: functional, cell-based; conditions: PC-3, 24 h; summary of the method: as §1
[9] = Toxicity in BALB/c mouse xenografted with mouse 4T1 cells assessed as survival rate at 10 to 20 mg/kg, po administered for 21 days and measured on day 21; format: organism-based; conditions: in vivo, 504 h, dose 10-20 mg/kg, time 21 day
Summary of the method: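 Orthotopic syngeneic model: 4T1 cells (7 × 10^5) injected into mammary fat pad of six-week-old female Balb/c mice. Once tumours were measurable at one week, mice were randomized into ten groups. Compound was dissolved in ethanol, diluted in PBS, and given by oral gavage at 10 or 20 mg/kg daily for 21 days; vehicle controls. Body weight and tumour size were measured twice weekly.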

HEK293 = assay: Cytotoxicity against human HEK293 cells assessed as reduction in cell viability incubated for 24 hrs by MTT assay; format: cell-based; conditions: HEK293, 24 h; summary of the method: as §1
MDA-MB-231 [10] = assay: Induction of apoptosis in human MDA-MB-231 cells assessed as late apoptotic cells at 2 uM incubated for 24 hrs by annexin-V-FITC and PI staining based flow cytometry analysis (reference value: 0.28 to 0.84 %); format: functional
MDA-MB-231 [11] = assay: Induction of cell cycle arrest in human MDA-MB-231 cells assessed as accumulation at G0/G1 phase at 2 uM incubated for 24 hrs by PI staining based flow cytometry analysis (reference value: 23.74 to 46.27 %); format: functional
MDA-MB-231 [12] = assay: Induction of cell cycle arrest in human MDA-MB-231 cells assessed as accumulation at G0/G1 phase at 6 uM incubated for 24 hrs by PI staining based flow cytometry analysis (reference value: 23.74 to 46.27 %); format: functional
MDA-MB-231 [13] = assay: Induction of apoptosis in human MDA-MB-231 cells assessed as early apoptotic cells at 2 uM incubated for 24 hrs by annexin-V-FITC and PI staining based flow cytometry analysis (reference value: 0.28 to 4.68 %); format: functional
Summary of the method: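 MDA-MB-231 cells (1 × 10^6) grown 24 h in six-well plates, then treated for 24 h. Cells trypsinized, PBS-washed and stained with Annexin V-FITC/PI in binding buffer for 10 min in the dark at room temperature. Early/late apoptotic fractions quantified by flow cytometry.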

## COc1ccc2c(c1)c(Cc1ccc(OCCN3CCCCC3)cc1)c(-c1cc(OC)c(OC)c(OC)c1)n2Cc1ccc(OCCN2CCCCC2)cc1
4T1
  Activity: Active
MDA-MB-231 [1]
  Activity: 37.67%
MDA-MB-231 [2]
  viability at 2 µM: 81.5%
MDA-MB-231 [3]
  Activity: 2.01%
MDA-MB-231 [4]
  Activity: Dose-Dependent Effect
MDA-MB-231 [5]
  Activity: 55.16%
MDA-MB-231 [6]
  Activity: inactive
MDA-MB-231 [7]
  Activity: Active
MDA-MB-231 [8]
  Activity: Active
MCF7
  IC50: 6.48 µM
PC-3
  IC50: 7.07 µM
[9]
  Activity: Non-Toxic
HEK293
  IC50: 30.5 µM
MDA-MB-231 [10]
  Activity: 4.26%
MDA-MB-231 [11]
  Activity: 53.25%
MDA-MB-231 [12]
  Activity: 59.19%
MDA-MB-231 [13]
  Activity: 12.28%

## CCN(CC)CCOc1ccc(Cc2c(-c3cc(OC)c(OC)c(OC)c3)n(Cc3ccc(OCCN(CC)CC)cc3)c3ccc(OC)cc23)cc1
4T1
  Activity: Active
MDA-MB-231 [1]
  Activity: 14.25%
MDA-MB-231 [2]
  viability at 2 µM: 88.2%
MDA-MB-231 [3]
  Activity: 4.3%
MDA-MB-231 [4]
  Activity: Dose-Dependent Effect
MDA-MB-231 [5]
  Activity: 53.87%
MDA-MB-231 [6]
  Activity: inactive
MDA-MB-231 [7]
  Activity: Active
MDA-MB-231 [8]
  Activity: Active
MCF7
  IC50: 6.36 µM
PC-3
  IC50: 8.31 µM
[9]
  Activity: Non-Toxic
HEK293
  IC50: 25.4 µM
MDA-MB-231 [10]
  Activity: 2.94%
MDA-MB-231 [11]
  Activity: 51.72%
MDA-MB-231 [12]
  Activity: 57.6%
MDA-MB-231 [13]
  Activity: 9.52%

## COc1ccc2c(c1)c(Cc1ccc(OCCN(C)C)cc1)c(-c1cc(OC)c(OC)c(OC)c1)n2Cc1ccc(OCCN(C)C)cc1
4T1
  Activity: Active
MDA-MB-231 [1]
  Activity: 15.1%
MDA-MB-231 [2]
  viability at 2 µM: 80.7%
MDA-MB-231 [3]
  Activity: 2.34%
MDA-MB-231 [4]
  Activity: Dose-Dependent Effect
MDA-MB-231 [5]
  Activity: 61.13%
MDA-MB-231 [6]
  Activity: inactive
MDA-MB-231 [7]
  Activity: inactive
MDA-MB-231 [8]
  Activity: Active
MCF7
  IC50: 4.48 µM
PC-3
  IC50: 5.82 µM
[9]
  Activity: Non-Toxic
HEK293
  IC50: 24.5 µM
MDA-MB-231 [10]
  Activity: 5.32%
MDA-MB-231 [11]
  Activity: 60.43%
MDA-MB-231 [12]
  Activity: 64.37%
MDA-MB-231 [13]
  Activity: 11.63%

## COc1ccc2c(c1)c(Cc1ccc(OC(C)CN(C)C)cc1)c(-c1cc(OC)c(OC)c(OC)c1)n2Cc1ccc(OC(C)CN(C)C)cc1 (stereo not drawn)
4T1
  Activity: Active
MDA-MB-231 [1]
  Activity: 26.15%
MDA-MB-231 [2]
  viability at 2 µM: 72.5%
MDA-MB-231 [3]
  Activity: 3.43%
MDA-MB-231 [4]
  Activity: Dose-Dependent Effect
MDA-MB-231 [5]
  Activity: 46.54%
MDA-MB-231 [6]
  Activity: inactive
MDA-MB-231 [7]
  Activity: inactive
MDA-MB-231 [8]
  Activity: Active
MCF7
  IC50: 7.06 µM
PC-3
  IC50: 6.72 µM
[9]
  Activity: Non-Toxic
HEK293
  IC50: 21.8 µM
MDA-MB-231 [10]
  Activity: 3.43%
MDA-MB-231 [11]
  Activity: 46.32%
MDA-MB-231 [12]
  Activity: 49.36%
MDA-MB-231 [13]
  Activity: 17.38%
